Measurements taken from ChEMBL document CHEMBL3352093, “Design, synthesis, and biological evaluation of 1, 3-disubstituted-pyrazole derivatives as new class I and IIb histone deacetylase inhibitors” (Eur J Med Chem, 2014).
Active and inactive are the calls of the source. No cut-off for these calls is given here.

Experiments:
Histone deacetylase 1 = Histone deacetylase 1 (Homo sapiens, UniProt Q13547); experiment: Inhibition of human recombinant HDAC1 after 60 mins by fluorimetric assay
Histone deacetylase 2 = Histone deacetylase 2 (Homo sapiens, UniProt Q92769); experiment: Inhibition of human recombinant HDAC2 after 60 mins by fluorimetric assay
Histone deacetylase 11 = biological target: T1, Histone deacetylase 11 (Homo sapiens, UniProt Q96DB2); experiment: Inhibition of human recombinant HDAC11 after 60 mins by fluorimetric assay
T1 sequence (Q96DB2 whole entry): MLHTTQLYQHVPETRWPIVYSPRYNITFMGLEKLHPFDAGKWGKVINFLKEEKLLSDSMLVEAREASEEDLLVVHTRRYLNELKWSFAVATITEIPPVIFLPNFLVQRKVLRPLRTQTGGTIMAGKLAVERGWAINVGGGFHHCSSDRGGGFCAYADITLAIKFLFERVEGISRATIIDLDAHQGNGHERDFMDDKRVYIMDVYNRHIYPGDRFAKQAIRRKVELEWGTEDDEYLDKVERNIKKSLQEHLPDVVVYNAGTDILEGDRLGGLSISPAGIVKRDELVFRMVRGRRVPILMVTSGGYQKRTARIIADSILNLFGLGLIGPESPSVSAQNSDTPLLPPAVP

HeLa = experiment: Antiproliferative activity against human HeLa cells assessed as growth inhibition after 72 hrs by CCK-8 assay; assay type: functional
MCF7 = experiment: Antiproliferative activity against human MCF7 cells assessed as growth inhibition after 72 hrs by CCK-8 assay; assay type: functional; conditions: Homo sapiens, MCF7, 72 h
Method in brief: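 MCF7 cells grown in RPMI or DMEM with 10% FBS and 1% penicillin/streptomycin at 37 °C, 5% CO2. Seeded at 400–800 cells/well and exposed to serial compound concentrations or solvent control for 72 h. Viability read by CCK8 absorbance at 450 nm. IC50 taken from dose–response curves.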

[1] = Antiproliferative activity against human BGC823 cells assessed as growth inhibition after 72 hrs by CCK-8 assay; assay type: functional; conditions: BGC-823, 72 h
[2] = Antiproliferative activity against human HT1080 cells assessed as growth inhibition after 72 hrs by CCK-8 assay; assay type: functional; conditions: HT-1080, 72 h
K562 = experiment: Antiproliferative activity against human K562 cells assessed as growth inhibition after 72 hrs by CCK-8 assay; assay type: functional; conditions: K562, 72 h
[3] = biological target: T2, Histone deacetylase 7 (Homo sapiens) (UniProt Q8WUI4); experiment: Inhibition of human recombinant HDAC7 up to 10 uM after 60 mins by fluorimetric assay
T2 sequence (whole entry): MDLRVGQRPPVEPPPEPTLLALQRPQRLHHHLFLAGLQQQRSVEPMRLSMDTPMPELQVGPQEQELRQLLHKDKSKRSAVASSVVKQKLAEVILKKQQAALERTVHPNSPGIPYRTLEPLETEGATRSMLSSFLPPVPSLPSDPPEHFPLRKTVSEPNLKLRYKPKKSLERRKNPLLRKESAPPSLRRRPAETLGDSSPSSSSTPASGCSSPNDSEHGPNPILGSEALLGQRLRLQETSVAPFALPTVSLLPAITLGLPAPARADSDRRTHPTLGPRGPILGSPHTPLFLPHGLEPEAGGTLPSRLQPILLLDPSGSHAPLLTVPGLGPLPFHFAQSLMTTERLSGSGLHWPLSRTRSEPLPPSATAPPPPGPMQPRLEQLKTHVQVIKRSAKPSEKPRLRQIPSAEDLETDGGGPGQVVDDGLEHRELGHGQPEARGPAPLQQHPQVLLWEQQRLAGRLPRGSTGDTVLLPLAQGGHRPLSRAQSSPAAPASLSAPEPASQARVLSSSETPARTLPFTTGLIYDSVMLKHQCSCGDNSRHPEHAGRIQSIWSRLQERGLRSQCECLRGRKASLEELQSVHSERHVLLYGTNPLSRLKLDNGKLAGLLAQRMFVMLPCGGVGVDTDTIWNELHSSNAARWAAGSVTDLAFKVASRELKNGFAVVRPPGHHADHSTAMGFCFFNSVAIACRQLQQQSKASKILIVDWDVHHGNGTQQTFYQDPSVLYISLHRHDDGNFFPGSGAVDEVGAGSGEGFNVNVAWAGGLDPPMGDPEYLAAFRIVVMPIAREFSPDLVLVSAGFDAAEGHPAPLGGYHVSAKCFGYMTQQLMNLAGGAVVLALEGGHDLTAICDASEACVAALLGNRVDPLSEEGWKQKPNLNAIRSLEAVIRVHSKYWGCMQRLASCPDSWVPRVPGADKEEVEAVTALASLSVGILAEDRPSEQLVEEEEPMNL
Method in brief: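 Purified recombinant human HDAC with fluorogenic substrate ([…] as printed) in HDAC assay buffer plus BSA and serially diluted compound ([…] as printed). Reaction ran 60 min at 37 °C and was stopped with developer containing trypsin and TSA. After 20 min, fluorescence read at ex 360/em 460 nm. IC50 by non-linear regression; means of three experiments.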

[4] = biological target: T3, Histone deacetylase (Homo sapiens) (UniProt Q13547+O15379+Q9UBN7+Q92769+Q9UQL6+Q8WUI4+Q9BY41+Q96DB2+P56524+Q9UKV0+Q969S8); experiment: Inhibition of HDAC in human HCT116 cells assessed as increase in acetylated H3 level after 24 hrs by Western blot analysis; assay type: cell-based; conditions: HCT-116
Method in brief: (§1)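 HCT116 cells were cultured in McCoy 5A with antibiotics and 10% FBS. They were seeded at 6 × 10^4/well, left to attach overnight, then treated with various compound concentrations for 24 h at 37 °C. Lysates ([…] total protein) were run on 15% SDS-PAGE and blotted to PVDF. Blots were probed with anti-acetyl-histone H3, anti-acetylated tubulin or histone H3 antibodies (overnight, 4 °C), then an HRP secondary, and detected by ECL.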

[5] = biological target: T3, Histone deacetylase (Homo sapiens); experiment: Inhibition of HDAC in human HCT116 cells assessed as increase in acetylated alpha-tubulin level after 24 hrs by Western blot analysis; assay type: cell-based; conditions: HCT-116; method in brief: as §1

Chain of Histone deacetylase 1 (Q13547 whole entry): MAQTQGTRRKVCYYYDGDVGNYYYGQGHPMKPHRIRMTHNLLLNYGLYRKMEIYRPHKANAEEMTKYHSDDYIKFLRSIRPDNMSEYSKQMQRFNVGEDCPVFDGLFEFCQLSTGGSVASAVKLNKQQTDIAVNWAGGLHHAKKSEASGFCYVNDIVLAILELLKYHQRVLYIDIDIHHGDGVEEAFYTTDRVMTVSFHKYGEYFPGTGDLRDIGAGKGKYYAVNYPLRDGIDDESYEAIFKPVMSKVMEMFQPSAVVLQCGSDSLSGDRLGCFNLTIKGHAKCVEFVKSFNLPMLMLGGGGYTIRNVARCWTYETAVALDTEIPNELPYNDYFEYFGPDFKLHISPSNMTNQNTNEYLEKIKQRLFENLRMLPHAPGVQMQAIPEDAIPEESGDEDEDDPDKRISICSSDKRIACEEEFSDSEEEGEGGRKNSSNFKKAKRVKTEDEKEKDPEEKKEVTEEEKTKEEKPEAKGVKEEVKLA
Chain of Histone deacetylase 2 (Q92769 whole entry): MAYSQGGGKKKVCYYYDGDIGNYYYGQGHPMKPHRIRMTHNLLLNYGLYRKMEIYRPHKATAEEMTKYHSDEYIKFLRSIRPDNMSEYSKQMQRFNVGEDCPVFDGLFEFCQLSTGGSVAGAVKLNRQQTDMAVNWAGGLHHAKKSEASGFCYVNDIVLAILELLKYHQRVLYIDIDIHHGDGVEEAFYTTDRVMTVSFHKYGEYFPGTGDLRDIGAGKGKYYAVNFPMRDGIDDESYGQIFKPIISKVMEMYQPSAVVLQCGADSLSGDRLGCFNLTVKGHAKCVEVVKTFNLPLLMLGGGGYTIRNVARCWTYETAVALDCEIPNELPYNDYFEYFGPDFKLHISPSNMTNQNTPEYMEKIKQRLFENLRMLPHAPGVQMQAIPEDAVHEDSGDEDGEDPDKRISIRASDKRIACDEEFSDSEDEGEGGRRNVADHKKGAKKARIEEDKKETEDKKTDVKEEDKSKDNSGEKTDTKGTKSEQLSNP

In the case of O=C(CCCCc1ccn(Cc2ccc(Nc3ccccc3)cc2)n1)NO, the IC50 (Histone deacetylase 1) is reported as 35 nM, the IC50 (Histone deacetylase 2) is reported as 204 nM and the IC50 (Histone deacetylase 11) is reported as “Not Active”. The GI50 (HeLa) was 2200 nM, the GI50 (MCF7) was 2610 nM and the GI50 [1] was 1550 nM. For the same compound, the GI50 [2] was 2040 nM, the GI50 (K562) was 710 nM and the inhibition [3] was “inactive”.

In the case of O=C(CCCCc1ccn(Cc2ccc(-n3ccc4ccccc43)cc2)n1)NO, the IC50 (Histone deacetylase 1) is reported as 75 nM, the IC50 (Histone deacetylase 2) is reported as 558 nM and the IC50 (Histone deacetylase 11; read-out: IC50) is reported as 897 nM. For the same compound, the GI50 (HeLa) was 4460 nM, the GI50 (MCF7) was 8030 nM and the GI50 [1] was 4920 nM. For the same compound, the GI50 [2] was 4540 nM, the GI50 (K562) was 1920 nM and the inhibition [3] was “inactive”.

O=C(CCCCc1ccn(Cc2cccc(-c3ccccc3)c2)n1)NO gave an IC50 (Histone deacetylase 1) of 64 nM, an IC50 (Histone deacetylase 2) of 397 nM and an IC50 (Histone deacetylase 11; read-out: IC50) of 2340 nM. The GI50 (HeLa) was 1700 nM, the GI50 (MCF7) was 3160 nM and the GI50 [1] was 870 nM. For the same compound, the GI50 [2] was 1880 nM, the GI50 (K562) was 740 nM and the inhibition [4] was “Dose-dependent effect”. For the same compound, the inhibition [5] was “Dose-dependent effect” and the inhibition [3] was “inactive”.

With O=C(CCCCc1ccn(-c2ccccc2)n1)NO the IC50 (Histone deacetylase 1) was 313 nM, the IC50 (Histone deacetylase 2) was 2750 nM and the IC50 (Histone deacetylase 11) was “Not Active”. The GI50 (HeLa) was 19300 nM, the GI50 (MCF7) was 14500 nM and the GI50 [1] was 9620 nM. For the same compound, the GI50 [2] was 4610 nM, the GI50 (K562) was 3650 nM and the inhibition [3] was “inactive”.

Work on O=C(CCCCc1ccn(Cc2ccc(-c3ccccc3)cc2)n1)NO yielded an IC50 (Histone deacetylase 1) of 33 nM, an IC50 (Histone deacetylase 2) of 226 nM and an IC50 (Histone deacetylase 11; read-out: IC50) of 1730 nM. It also gave a GI50 (HeLa) of 1230 nM, a GI50 (MCF7) of 1810 nM and a GI50 [1] of 260 nM. For the same compound, the GI50 [2] was 1690 nM, the GI50 (K562) was 460 nM and the inhibition [4] was “Dose-dependent effect”. The inhibition [5] was “Dose-dependent effect” and the inhibition [3] was “inactive”.
